According to ChEMBL document CHEMBL1157786, “Investigation of the bioactive conformation of histamine H3 receptor antagonists by the cyclopropylic strain-based conformational restriction strategy” (J Med Chem, 2010):
Calls of active or inactive are those of the source. The calls are words filed in the database; no cut-off is given here.

Key:
Histamine H3 receptor [1] = target: T1, Histamine H3 receptor (Homo sapiens, UniProt Q9Y5N1); assay: Displacement of [3H]N-alpha-methyl-histamine from human histamine H3 receptor expressed in human HEK293-EBNA cells; assay type: cell-based
T1 sequence (Q9Y5N1 whole entry): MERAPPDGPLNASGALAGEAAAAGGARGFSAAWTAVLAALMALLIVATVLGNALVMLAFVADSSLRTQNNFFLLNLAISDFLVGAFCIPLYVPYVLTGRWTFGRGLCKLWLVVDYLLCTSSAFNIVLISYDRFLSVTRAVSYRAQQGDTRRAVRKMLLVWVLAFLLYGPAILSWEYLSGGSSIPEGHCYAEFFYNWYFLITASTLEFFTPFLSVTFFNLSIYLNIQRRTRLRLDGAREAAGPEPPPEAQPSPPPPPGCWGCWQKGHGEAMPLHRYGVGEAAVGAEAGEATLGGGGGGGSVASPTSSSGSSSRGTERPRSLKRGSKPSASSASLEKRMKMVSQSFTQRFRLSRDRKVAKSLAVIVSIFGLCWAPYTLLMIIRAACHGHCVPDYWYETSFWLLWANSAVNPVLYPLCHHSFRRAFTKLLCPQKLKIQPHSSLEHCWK

Histamine H3 receptor [2] = target: T1, Histamine H3 receptor; assay: Agonist activity at human histamine H3 receptor expressed in human HEK293-EBNA cells by luciferase reporter gene assay; assay type: functional, cell-based
How it was run: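 Human H3 receptor expressed individually in 293-EBNA cells; compounds tested for agonism at 10^-5 M in a luciferase reporter gene assay.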

Histamine H3 receptor [3] = target: T1, Histamine H3 receptor; assay: Antagonist activity at human histamine H3 receptor expressed in human HEK293-EBNA cells assessed as inhibition of histamine-induced response at 100 uM by luciferase reporter gene assay; assay type: functional, cell-based

Structure (SMILES)	Ki (Histamine H3 receptor [1]) [nM]	Activity (Histamine H3 receptor [2])	inhibition (Histamine H3 receptor [3]) [%]
CC[C@@H](CNCc1ccc(Cl)cc1)[C@@H]1C[C@H]1c1c[nH]cn1	19.8	inactive	95
Clc1ccc(CNCC[C@H]2C[C@@H]2c2c[nH]cn2)cc1	3.6	–	100
Clc1ccc(CNCC[C@@H]2C[C@H]2c2c[nH]cn2)cc1	8.4	–	100
CC[C@H](CNCc1ccc(Cl)cc1)[C@@H]1C[C@H]1c1c[nH]cn1	–	inactive	73
CC[C@H](CNCc1ccc(Cl)cc1)[C@H]1C[C@@H]1c1c[nH]cn1	–	inactive	96

Next, values leading:

Ki (Histamine H3 receptor [1]) [nM]	Activity (Histamine H3 receptor [2])	inhibition (Histamine H3 receptor [3]) [%]	Structure (SMILES)
6.7	inactive	88	CC[C@@H](CNCc1ccc(Cl)cc1)[C@H]1C[C@@H]1c1c[nH]cn1
129	–	–	CC[C@H](CNCc1ccc(Cl)cc1)[C@@H]1C[C@H]1c1cnc[nH]1
63	–	–	CC[C@H](CNCc1ccc(Cl)cc1)[C@H]1C[C@@H]1c1cnc[nH]1
